Data set [1] deals with OATP1B1. The following applies: read-out: OATP1B1 IC50, cited from earlier work.
Data set [2] is classed as in vivo, human. The following applies: for AUC(0-t) / Cmax: human, plasma, oral; for Cmax: geometric mean (mean, %CV), healthy subjects. In a few lines:
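Phase I single-dose complete crossover in healthy subjects, randomised to two test formulations and a reference formulation. Dosed 300/120 mg fasting in the morning, with at least 5 days washout; subjects confined ~4 days on standardized meals. Plasma (K2EDTA, stored −20 °C) sampled predose to 48 h and extracted liquid-liquid with deuterated internal standards. Calibration ~0.200–100 ng/mL; high range ~85.0–10,000 (GLE) or ~85.0–1,050 ng/mL (PIB). Noncompartmental, linear-trapezoidal analysis; BLQ set to zero.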

The conditions of data set [3]: cited from earlier work.
The test system of data set [4] is OATP1B1. The conditions noted are these: as per the FDA guidance; unbound concentration in hepatic portal vein; cited from earlier work.
For data set [5] the following is noted: cited from earlier work. This is another data set of the same source.
Data set [6] deals with OATP1B3. The following applies: as per the FDA guidance; unbound concentration in hepatic portal vein; cited from earlier work.
Data set [7] deals with OATP1B3. The conditions noted are these: read-out: OATP1B3 IC50; in vitro; cited from earlier work.
Data set [8] relates to OATP1B1/1B3. It counts as in vivo, human. The conditions noted are these: for AUC0–16 of endogenous biomarker / AUC0–48 of endogenous biomarker / Cmax of endogenous biomarker: geometric mean (mean, %CV); for AUC0–16 ratio relative to baseline / AUC0–48 ratio relative to baseline / Cmax ratio relative to baseline: point estimate (90% CI). The method, boiled down:
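Healthy volunteers in a crossover each got a single fasting 300/120 mg dose of formulation A, B or C. Plasma (K2EDTA, stored −20 °C) drawn predose and up to 48 h. Cmax, AUC0–16 and AUC0–48 derived noncompartmentally by linear trapezoid. Predose level served as baseline; baseline AUC = baseline concentration × interval. Ratios to baseline given with 90% CI; mixed model compared A or B with C.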

The test system of data set [9] is OATP1B3. The conditions noted are these: read-out: Km for OATP1B3; cited from earlier work.
Data set [10] has as its system OATP1B1. The following applies: read-out: Km for OATP1B1; cited from earlier work.
Data set [11] relates to OATP1B1/1B3. The conditions noted are these: n = 56; across different ethnicities; cited from earlier work.
For data set [12] the following is noted: cited from earlier work. The source holds these as a separate data set.
Where [13] appears, read: AUC0–16, geometric mean (mean, %CV), GLE/PIB 300/120 mg Formulation A.
Setting [14] is: AUC0–16, geometric mean (mean, %CV), GLE/PIB 300/120 mg Formulation B.
The mark [15] stands for this setting: AUC0–16, geometric mean (mean, %CV), GLE/PIB 300/120 mg Formulation C.
The mark [16] stands for this setting: AUC0–48, geometric mean (mean, %CV), GLE/PIB 300/120 mg Formulation A.
The mark [17] stands for this setting: AUC0–48, geometric mean (mean, %CV), GLE/PIB 300/120 mg Formulation B.
Where [18] appears, read: AUC0–48, geometric mean (mean, %CV), GLE/PIB 300/120 mg Formulation C.
Where [19] appears, read: single dose GLE/PIB 300/120 mg Formulation A, fasting.
Setting [20] is: single dose GLE/PIB 300/120 mg Formulation B, fasting.
Where [21] appears, read: single dose GLE/PIB 300/120 mg Formulation C (reference), fasting.
The mark [22] stands for this setting: after GLE/PIB 300/120 mg Formulation A.
[23] abbreviates: after GLE/PIB 300/120 mg Formulation B.
The mark [24] stands for this setting: after GLE/PIB 300/120 mg Formulation C.

A word on the IC50: it is the concentration at which inhibition is half-maximal. Broadly, the AUC(0-t) is exposure summed from dosing to a finite time, without extrapolation to infinity. A high value points to high exposure. A word on the Cmax: it is the peak of the concentration-time curve. As usually defined, the half-life is the time needed for the level to fall by half in the phase considered. Usually Km stands for the substrate concentration at which the rate is half of its maximum.

Structures are written as SMILES. Where “and” joins values, the source holds several entries; their conditions need not be identical. Equal entries are not always repeated. Where two headings read alike, the source gives them in different places.

On to `CC(C)(C)[C@@H]1NC(=O)O[C@@H]2CCC[C@H]2OC/C=C/C(F)(F)c2nc3ccccc3nc2O[C@@H]2C[C@@H](C(=O)N[C@]3(C(=O)NS(=O)(=O)C4(C)CC4)C[C@H]3C(F)F)N(C2)C1=O` [GLE, glecaprevir], for which the IC50 in the data set with OATP1B1 [1] (in vitro) is 17 nM; in the data set on OATP1B3 [7], 64 nM. Moreover, in data set [2] (across formulations), the “share of exposure observed in the first 16 hours postdose” value is given as 94–97%. For the same compound, the “exposures (Cmax, AUC0–16, AUC0–48) lower relative to reference formulation C” value in [2] (formulation A, fasting) is on record as ~ 80%; in [2] (formulation B, fasting) it was about 26%. Besides, the AUC(0-t) was determined as 344 ng·h/mL in data set [2] (setting [13]); 1330 ng·h/mL in data set [2] (setting [14]); 1800 ng·h/mL in data set [2] (setting [15]); 367 ng·h/mL in data set [2] (setting [16]); 1370 ng·h/mL in data set [2] (setting [17]); 1850 ng·h/mL in [2] (setting [18]). Also, the Cmax stood at 88.5 ng/mL in data set [2] (setting [19]), 330 ng/mL in [2] (setting [20]) and 444 ng/mL in data set [2] (setting [21]). In [3], the half-life result is “about 6 hours”. Also, the “OATP1B1 R value” with OATP1B1 [4] is 5.5. Moreover, the “fu,p (fraction of unbound inhibitor in plasma)” value in [5] was 0.025. The “OATP1B3 R value” with OATP1B3 [6] is recorded as 2.2.

Take `CC1=C(CCC(=O)O)c2cc3nc(cc4[nH]c(cc5[nH]c(cc1n2)c(CCC(=O)O)c5C)c(CCC(=O)O)c4C)C(CCC(=O)O)=C3C` [CP‐I, coproporphyrin (CP)‐I]: in the data set on OATP1B1/1B3 [8] (setting [22]), the “AUC0–16 of endogenous biomarker” value is recorded as 8.98 (9.10, 16) ng·h/mL; the “AUC0–48 of endogenous biomarker” value was 25.4 (25.6, 12) ng·h/mL; the “Cmax of endogenous biomarker” value is recorded as 0.726 (0.740, 21) ng/mL; the “AUC0–16 ratio relative to baseline” value is given as 0.97 (0.89 to 1.06). Moreover, in the data set on OATP1B1/1B3 [8] (setting [22]), the “AUC0–48 ratio relative to baseline” value is given as 0.91 (0.85 to 0.97) and the “Cmax ratio relative to baseline” value is recorded as 1.25 (1.12 to 1.41). In the data set with OATP1B1/1B3 [8] (setting [23]), the “AUC0–16 of endogenous biomarker” value was 11.7 (11.9, 23) ng·h/mL; the “AUC0–48 of endogenous biomarker” value is 28.2 (28.5, 18) ng·h/mL; the “Cmax of endogenous biomarker” value is 1.19 (1.24, 26) ng/mL; the “AUC0–16 ratio relative to baseline” value was 1.25 (1.18 to 1.32). Moreover, in the data set with OATP1B1/1B3 [8] (setting [23]), the “AUC0–48 ratio relative to baseline” value is 1.01 (0.96 to 1.06) and the “Cmax ratio relative to baseline” value was 2.05 (1.81 to 2.32). Moreover, in the data set on OATP1B1/1B3 [8] (setting [24]), the “AUC0–16 of endogenous biomarker” value is given as 13.2 (13.3, 16) ng·h/mL; the “AUC0–48 of endogenous biomarker” value is 30.3 (30.6, 13) ng·h/mL; the “Cmax of endogenous biomarker” value is 1.44 (1.48, 23) ng/mL; the “AUC0–16 ratio relative to baseline” value was 1.39 (1.29 to 1.51). In the data set with OATP1B1/1B3 [8] (setting [24]), the “AUC0–48 ratio relative to baseline” value is 1.07 (1.02 to 1.13) and the “Cmax ratio relative to baseline” value is 2.44 (2.11 to 2.82). Also, the baseline plasma concentration in the data set on OATP1B1/1B3 [8] (mean and SD, predose, all study periods) was 0.59 ± 0.09 ng/mL and 0.90 ± 0.14 nM. In the data set on OATP1B3 [9], the Km was 3.95 µM. For the same compound, the Km in the data set on OATP1B1 [10] is 130 nM. Besides, the “baseline plasma concentration, previously reported range” value in the data set on OATP1B1/1B3 [11] is 0.5 to 1.5 nM.

In the case of `CC1=C(CCC(=O)O)c2cc3nc(cc4[nH]c(cc5[nH]c(cc1n2)c(C)c5CCC(=O)O)c(CCC(=O)O)c4C)C(CCC(=O)O)=C3C` [CP‐III], in the data set on OATP1B1/1B3 [8] (setting [22]), the “AUC0–16 of endogenous biomarker” value is given as 1.20 (1.22, 19) ng·h/mL; the “AUC0–48 of endogenous biomarker” value is recorded as 3.32 (3.44, 23) ng·h/mL; the “Cmax of endogenous biomarker” value is 0.104 (0.105, 16) ng/mL; the “AUC0–16 ratio relative to baseline” value is 0.94 (0.84 to 1.06). In the data set on OATP1B1/1B3 [8] (setting [22]), the “AUC0–48 ratio relative to baseline” value is 0.86 (0.82 to 0.95) and the “Cmax ratio relative to baseline” value is on record as 1.31 (1.18 to 1.46). For the same compound, in the data set on OATP1B1/1B3 [8] (setting [23]), the “AUC0–16 of endogenous biomarker” value is 1.07 (1.24, 73) ng·h/mL; the “AUC0–48 of endogenous biomarker” value is reported as 2.77 (3.44, 41) ng·h/mL; the “Cmax of endogenous biomarker” value is given as 0.113 (0.116, 25) ng/mL; the “AUC0–16 ratio relative to baseline” value is recorded as 0.96 (0.85 to 1.08). Moreover, in the data set on OATP1B1/1B3 [8] (setting [23]), the “AUC0–48 ratio relative to baseline” value is listed as 0.90 (0.80 to 1.01) and the “Cmax ratio relative to baseline” value is reported as 1.34 (1.18 to 1.53). Moreover, in the data set with OATP1B1/1B3 [8] (setting [24]), the “AUC0–16 of endogenous biomarker” value is given as 1.23 (1.30, 36) ng·h/mL; the “AUC0–48 of endogenous biomarker” value was 2.87 (3.23, 41) ng·h/mL; the “Cmax of endogenous biomarker” value is given as 0.115 (0.119, 26) ng/mL; the “AUC0–16 ratio relative to baseline” value was 1.01 (0.86 to 1.20). Besides, in the data set on OATP1B1/1B3 [8] (setting [24]), the “AUC0–48 ratio relative to baseline” value is 0.79 (0.60 to 1.03) and the “Cmax ratio relative to baseline” value is reported as 1.49 (1.24 to 1.78).

With `COC(=O)N[C@H](C(=O)N1CCC[C@H]1c1nc2cc([C@H]3CC[C@H](c4cc5nc([C@@H]6CCCN6C(=O)[C@@H](NC(=O)OC)[C@@H](C)OC)[nH]c5cc4F)N3c3cc(F)c(N4CCC(c5ccc(F)cc5)CC4)c(F)c3)c(F)cc2[nH]1)[C@@H](C)OC` [PIB, pibrentasvir], the IC50 with OATP1B1 [1] (in the presence of 4% bovine serum albumin) was 1300 nM. The “exposures lower relative to reference formulation C” value in data set [2] (formulations A and B, fasting) is given as 28–49%. In addition, the AUC(0-t) in data set [2] (setting [13]) came out at 546 ng·h/mL; in data set [2] (setting [14]), 514 ng·h/mL; in [2] (setting [15]), 977 ng·h/mL; in data set [2] (setting [16]) it was 658 ng·h/mL; in data set [2] (setting [17]) it was 622 ng·h/mL; in [2] (setting [18]) it was 1170 ng·h/mL. For the same compound, the Cmax worked out at 86.8 ng/mL in data set [2] (setting [19]), 83.7 ng/mL in data set [2] (setting [20]) and 163 ng/mL in data set [2] (setting [21]). For the same compound, in data set [3], the half-life is about 13 h. Moreover, the “OATP1B1 R value” in the data set on OATP1B1 [4] is 1.4. For the same compound, the “RB (blood-to-plasma concentration ratio)” value in [12] is reported as 0.62.

(Values after article PMC7877830 (Clinical and Translational Science, 2020).)
